Published values from different studies.
Each line is one published result; the experiments were not run side by side.
TEC: Tyrosine-protein kinase Tec (TEC, Homo sapiens, UniProt P42680)
TEC phosphorylated: Tyrosine-protein kinase Tec, phosphorylated (TEC, Homo sapiens, UniProt P42680)

SMILES | target | effect on | action | technique | tested at | quantity | result
CN(c1ccnc(CNc2nc(Nc3ccc4c(c3)CC(=O)N4)ncc2C(F)(F)F)n1)S(C)(=O)=O | TEC | cell-free assay | – | competition with immobilised ligand | 1 µM | remaining binding | 100%
CC(C)(C)c1nc2c(s1)c1nc(N)ncc1c1ccc(NS(=O)(=O)c3c(F)cccc3F)c(F)c12 | TEC | enzyme activity | inhibitor | radiometric | 1 µM | remaining activity | 87%
CC(=O)N1CCC(c2ccc(C(=O)NC(=N)N)cc2C(F)(F)F)CC1 | TEC | binding | – | competition with immobilised ligand | 1 µM | remaining binding | 100%
O=C1NC(=O)c2cc(Nc3ccc(F)cc3)c(Nc3ccc(F)cc3)cc21 | TEC | cell-free assay | – | – | 0.5 µM | remaining signal | 102%
CC(=O)C1=C(C)N(c2cccc(C(F)(F)F)c2)C(=O)N[C@@H]1c1ccc(C#N)nc1 | TEC | binding | – | competition with immobilised ligand | 1 µM | remaining binding | 100%
N#CCCc1ccc2c(c1)-c1[nH]c3ccc([N+](=O)[O-])cc3c1CC(=O)N2 | TEC | cell-free assay | – | – | 0.5 µM | remaining signal | 120%
Cc1sc(C(=O)NC2COC2)cc1-n1cc(NC(=O)Nc2c(F)cccc2Cl)cn1 | TEC | enzyme activity | inhibitor | – | 10 µM | remaining activity | 91.1%
C[C@@H]1CN(c2cc(-c3nn(C)c4ccc(OC5(C)CC5)cc34)ncn2)C[C@H](C)O1 | TEC | cell-free assay | – | competition with immobilised ligand | 1 µM | remaining binding | 100%
O=C(N[C@@H](C1CC1)C(F)(F)F)c1cc(-c2cnn3cc(-c4ccc(F)cc4)cnc23)cs1 | TEC | enzyme activity | inhibitor | radiometric | 40 nM | inhibition | 0%
Cc1cnc(NC2CCOCC2)nc1-n1cnc(C(=O)NC(CN)c2cc(F)cc(Cl)c2)c1 (centres unmarked) | TEC phosphorylated | enzyme activity | inhibitor | radiometric | 1 µM | remaining activity | 102%
CC/C(=N\NC(=O)NCc1cccc(O)c1)c1ccc(O)c(C)c1O | TEC | enzyme activity | inhibitor | – | 0.1 µM | inhibition | 0.2%
CCCOc1ccc(OC)c(F)c1C(=O)c1ccc(C(=O)N[C@@H]2CNC[C@H]2NC(=O)c2ccc3[nH]ncc3c2)cc1 | TEC phosphorylated | enzyme activity | inhibitor | – | 10 µM | remaining activity | 50%
c1nc2c(Nc3ccc4c(c3)OCCO4)nc(Nc3ccc4c(c3)OCCO4)nc2[nH]1 | TEC | enzyme activity | inhibitor | – | 10 µM | activity vs control | 2.5%
CCCOc1ccc([C@@H]2[C@@H](C(=O)O)[C@H](c3ccc4c(c3)OCO4)CN2CC(=O)Nc2c(CC)cccc2CC)cc1 | TEC | binding | – | competition with immobilised ligand | 1 µM | remaining binding | 96%
Cc1ccc(C(=O)NCc2ccsc2)cc1C#Cc1cn(C(C)C)c2ncnc(N)c12 | TEC phosphorylated | enzyme activity | inhibitor | – | 1 µM | activity vs control | 107%
COc1cc(Cl)c(C(=O)N[C@@H](CN[C@H]2CC[C@@H](N)CC2)Cc2ccc(C#N)cc2)cc1-c1ccc(CN[C@H](C)c2ccc(C)cc2)o1 | TEC phosphorylated | enzyme activity | inhibitor | – | 1 µM | remaining activity | 90%
Nc1ncnc2occ(-c3ccc(NC(=O)Nc4cc(C(F)(F)F)ccc4F)cc3)c12 | TEC | cell-free assay | inhibitor | – | 20 µM | remaining signal | 53%
O=C1Nc2ccc(Cl)cc2C1=Cc1cc(Cl)c(O)c(Cl)c1 | TEC | cell-free assay | – | – | 0.5 µM | remaining signal | 109%
O=C(O)[C@@H]1[C@@H](Cn2nnc3ccccc3c2=O)CC[C@H]1C(=O)c1ccc(OCCC2CCOCC2)cc1 | TEC | binding | – | competition with immobilised ligand | 1 µM | remaining binding | 95%
O=C(Nc1cnn(-c2csc(C(=O)NC3COC3)c2)c1)Nc1ccccc1Cl | TEC | enzyme activity | inhibitor | – | 5 µM | remaining activity | 97.2%
